Laboratory results reported in ChEMBL document CHEMBL1157151, “Design and synthesis of N-(3,5-difluoro-4-hydroxyphenyl)benzenesulfonamides as aldose reductase inhibitors” (Bioorg Med Chem, 2008).

Key:
[1] = molecular target: Aldo-keto reductase family 1 member B1 (Rattus norvegicus, UniProt P07943); assay: Inhibition of aldose reductase in rat lenses
Summary of the method: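 Activity read spectrophotometrically as NADPH oxidation. Five concentrations; IC50 by least-squares fit of linear portion of log(dose)–response curve; triplicate.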

Jejunum [2] = assay: Apparent permeability from serosal to mucosal side in Wistar rat jejunum; type: functional, tissue-based
Summary of the method: (§1)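 Jejunum from starved male Wistar rats (250–320 g), 1 cm² exposed, in side-by-side diffusion chambers; 25 min preincubation. Donor: 0.479 mM compound, 10 µM fluorescein paracellular marker, glucose or mannitol in Ringer buffer, applied mucosal (M–S) or serosal (S–M). Acceptor sampled every 25 min to 175 min. Viability checked by PD, Isc, TEER. HPLC-UV 220 nm, fluorescein by fluorescence. Papp calculated.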

Jejunum [3] = assay: Apparent permeability from mucosal to serosal side in Wistar rat jejunum; type: functional, tissue-based; summary of the method: as §1
[4] = DPPH radical scavenging activity; type: functional
Summary of the method: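 Compound in ethanol mixed with ethanolic DPPH; final 0.2–0.0125 mM compound, 0.2 mM DPPH. Absorbance loss at 517 nm followed. IC50 from nine concentrations at 270 min steady state; EC50 = IC50/[DPPH]. Initial rate from linear absorbance decrease over first 30 s at equimolar 0.2 mM. Triplicate.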

[5] = Antioxidant activity assessed as inhibition of DOPC liposomes; type: functional
Summary of the method: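 Unilamellar DOPC liposomes (final 0.8 mM) in 20 mM phosphate buffer pH 7.4 incubated with test compound (10–300 µM) and AAPH initiator (final 10 mM), 50 °C, 80 min. Lipid hydroperoxides extracted with CHCl₃/MeOH (2:1) containing BHT, measured by thiocyanate method at 500 nm against cumene hydroperoxide calibration. IC50 by least-squares fit of linear part of semilog % inhibition plot; triplicate.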

Jejunum [6] = assay: Ratio of permeability from serosal to mucosal over mucosal to serosal side of the Wistar rat jejunum

SMILES | IC50 [1] [µM] | permeability (Jejunum [2]) [×10⁻⁶ cm/s] | permeability (Jejunum [3]) [×10⁻⁶ cm/s] | IC50 [4] [µM] | IC50 [5] [µM] | Ratio (Jejunum [6])
Nc1ccc(S(=O)(=O)Nc2cc(F)c(O)c(F)c2)cc1 | 14.1 | – | – | – | – | –
O=S(=O)(Nc1cc(F)c(O)c(F)c1)c1ccccc1 | 32.9 | 2.91 | 6.34 | 49 | 95.9 | 0.46
COc1ccc(S(=O)(=O)Nc2cc(F)c(O)c(F)c2)cc1 | 15.5 | – | – | – | – | –
CC(/C=C1\SC(=S)N(CC(=O)O)C1=O)=C\c1ccccc1 | – | 10.9 | 4.34 | – | – | 2.5
O=[N+]([O-])c1ccc(S(=O)(=O)Nc2cc(F)c(O)c(F)c2)cc1 | 44.4 | – | – | – | – | –
Cc1c(C)c2c(c(C)c1O)CCC(C)(C(=O)O)O2 (centres undefined) [TROLOX] | – | – | – | 37 | 93.5 | –
